# According to article PMC3061052 (Nucleic Acids Research, 2010):
# Numbering of substitutions follows the chain as printed. Entries after “also recorded” stand apart in the source; their conditions may differ.
# Columns and labels:
# NpmA E88A = target: T1, NpmA E88A (Escherichia coli, UniProt A8C927, E88A); assay: ITC titration of NpmA E88A variant with cofactor; format: binding; conditions: 20°C
# T1 sequence (A8C927 1-219 E88A): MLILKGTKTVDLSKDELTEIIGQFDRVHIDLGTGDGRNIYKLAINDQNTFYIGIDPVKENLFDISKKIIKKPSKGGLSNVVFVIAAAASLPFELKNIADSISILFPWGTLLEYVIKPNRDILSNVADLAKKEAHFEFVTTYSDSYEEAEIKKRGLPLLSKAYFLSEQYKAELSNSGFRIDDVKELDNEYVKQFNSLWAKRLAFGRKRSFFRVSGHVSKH
# NpmA D30A = target: T2, NpmA D30A (Escherichia coli, UniProt A8C927, D30A); assay: ITC titration of NpmA D30A variant with cofactor; format: binding; conditions: 20°C
# T2 sequence (A8C927 1-219 D30A): T1 sequence (A8C927 1-219 E88A) with D30A, A88E
# NpmA D55A = target: T3, NpmA D55A (Escherichia coli, UniProt A8C927, D55A); assay: ITC titration of NpmA D55A variant with cofactor; format: binding; conditions: 20°C
# T3 sequence (A8C927 1-219 D55A): T1 sequence (A8C927 1-219 E88A) with D55A, A88E
# NpmA (wild-type) = target: T4, NpmA (wild-type) (Escherichia coli, UniProt A8C927); assay: ITC titration of wild-type NpmA with cofactor; format: binding
# T4 sequence (A8C927 1-219): T1 sequence (A8C927 1-219 E88A) with A88E
# NpmA S195A = target: T5, NpmA S195A (Escherichia coli, UniProt A8C927, S195A); assay: ITC titration of NpmA S195A variant with cofactor; format: binding; conditions: 20°C
# T5 sequence (A8C927 1-219 S195A): T1 sequence (A8C927 1-219 E88A) with A88E, S195A
# [1] = test system: E. coli BL21(DE3)pLysS cells carrying recombinant pET-25b(+) vector with different npmA variants; assay: Kanamycin MIC dilution assay in cells carrying npmA variants; format: cell-based, Escherichia coli
# In short: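 BL21(DE3)pLysS cells with pET-25b(+) npmA variants were grown overnight, diluted 100-fold in LB with ampicillin (100 mg/l) and chloramphenicol (34 mg/l), and grown to OD600 1. Cells were inoculated into the same medium with kanamycin at 0.5–1024 mg/l in twofold steps and incubated 18 h at 37°C. MIC was the lowest kanamycin concentration preventing visible growth.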
structure (smiles),measurement,setting,value
"Nc1ncnc2c1ncn2[C@@H]1O[C@H](CSCC[C@H](N)C(=O)O)[C@@H](O)[C@H]1O [AdoHcy, S-adenosylhomocysteine]",Kd for AdoHcy,NpmA E88A,completely lost their ability to interact; also recorded: No binding
same,Kd for AdoHcy,NpmA D30A,completely lost their ability to interact; also recorded: No binding
same,Kd for AdoHcy,NpmA D55A,completely lost their ability to interact; also recorded: No binding
same,N (ITC single site fit) for AdoHcy,NpmA (wild-type),1.0
"C[S+](CC[C@H](N)C(=O)[O-])C[C@H]1O[C@@H](n2cnc3c(N)ncnc32)[C@H](O)[C@@H]1O (stereo partly shown) [AdoMet, S-adenosylmethionine]",Kd for AdoMet,NpmA E88A,completely lost their ability to interact; also recorded: No binding
same,Kd for AdoMet,NpmA D30A,completely lost their ability to interact; also recorded: No binding
same,Kd for AdoMet,NpmA D55A,completely lost their ability to interact; also recorded: No binding
same,Kd for AdoMet,NpmA S195A,complete loss of AdoMet binding; also recorded: No binding
same,N (ITC single site fit) for AdoMet,NpmA (wild-type),1.1
same,Kd,"NpmA (wild-type); Kd for AdoMet, ITC, 20°C, no 30S subunit",18 µM
"NC[C@H]1O[C@H](O[C@H]2[C@H](O)[C@@H](O[C@H]3O[C@H](CO)[C@@H](O)[C@H](N)[C@H]3O)[C@H](N)C[C@@H]2N)[C@H](O)[C@@H](O)[C@@H]1O [Kanamycin, kanamycin]",Kanamycin MIC,"[1]; Negative control (empty vector), 18 h at 37°C",4 to 8 mg/L
same,Kanamycin MIC,[1]; cells expressing NpmA D30A,8 mg/L
same,Kanamycin MIC,[1]; cells expressing NpmA D55A,512 mg/L
same,kanamycin MIC compared to the wt NpmA,[1]; cells expressing NpmA D55A,50%
same,Kanamycin MIC,[1]; cells expressing NpmA E88A,1024 mg/L
same,Kanamycin MIC,[1]; cells expressing NpmA F177A,1024 mg/L
same,Kanamycin MIC,[1]; cells expressing NpmA K199A,1024 mg/L
same,Kanamycin MIC,[1]; cells expressing NpmA P106A,1024 mg/L
same,Kanamycin MIC,[1]; cells expressing NpmA R200A,1024 mg/L
same,Kanamycin MIC,[1]; cells expressing NpmA R205A,1024 mg/L
same,Kanamycin MIC,[1]; cells expressing NpmA S195A,1024 mg/L
same,Kanamycin MIC,[1]; cells expressing NpmA T109A,1024 mg/L
same,Kanamycin MIC,[1]; cells expressing NpmA W107A,8 mg/L
same,Kanamycin MIC,[1]; cells expressing NpmA W197A,8 mg/L
same,Kanamycin MIC,[1]; cells expressing NpmA-wt,1024 mg/L
